Test results published in ChEMBL document CHEMBL4152382, “Discovery of Tarantula Venom-Derived NaV1.7-Inhibitory JzTx-V Peptide 5-Br-Trp24 Analogue AM-6120 with Systemic Block of Histamine-Induced Pruritis” (J Med Chem, 2018).
Active and inactive are the calls of the source. The calls are words filed in the database; no cut-off is given here.

Tests used:
[1] = biological target: Sodium channel protein type 5 subunit alpha (Homo sapiens, UniProt Q14524); assay: Inhibition of human Nav1.5 expressed in HEK293 cells at holding potential of […] after 10 mins by patchxpress-based electrophysiology assay; assay type: cell-based
[2] = biological target: T1, Sodium channel protein type 9 subunit alpha (Mus musculus, UniProt Q62205); assay: Inhibition of Nav1.7 in C57/BL6 mouse DRG neurons assessed as reduction in TTX sensitive sodium channel-mediated currents by whole cell manual patch clamp assay
[3] = Ratio of plasma concentration in C57/BL6 mouse model of histamine-induced pruritis at 1 mg/kg, sc to IC50 for Nav1.7 in C57/BL6 mouse DRG neurons by whole cell manual patch clamp assay; assay type: ADME, organism-based; settings: in vivo
[4] = system: Mus musculus; assay: In vivo inhibition of Nav1.7 in C57/BL6 mouse model of histamine-induced pruritis assessed as reduction in scratching bouts at 1 mg/kg, sc dosed 2 hrs before histamine challenge and measured for 15 mins relative to control; assay type: functional
Outline: (§1)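 Male C57Bl/6 mice aged 8–10 weeks; nape shaved under 3% isoflurane the day before, with 15 min chamber acclimation. Peptide given sc 2 h before intradermal histamine dichloride (8.15 mM, 100 μL); vehicle was PBS with 1% MSA. Scratch bouts video-recorded for 15 min, blinded scoring; n = 8–10 per group; one-way ANOVA with Dunnett's test versus vehicle.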

[5] = biological target: Sodium channel protein type 10 subunit alpha (Homo sapiens, UniProt Q9Y5Y9); assay: Inhibition of human Nav1.8 expressed in HEK293 cells after 10 mins by patchxpress-based electrophysiology; assay type: cell-based
[6] = system: Mus musculus; assay: Toxicity in C57/BL6 mouse assessed as effect on locomotor activity at 1 mg/kg, sc by open field assay; assay type: organism-based; settings: in vivo
[7] = biological target: Sodium channel protein type 9 subunit alpha (Homo sapiens, UniProt Q15858); assay: Inhibition of human Nav1.7 expressed in HEK293 cells at holding potential of -125 mV […] by patchxpress-based electrophysiology assay; assay type: cell-based
[8] = Apparent […] clearance in C57/BL6 mouse at 2 mg/kg, sc by LC-MS/MS analysis; assay type: ADME, organism-based; settings: in vivo
Outline: (§2)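 Male C57Bl/6 mice, n = 3 per time point, given a single 2 mg/kg subcutaneous dose. Plasma levels were quantified by LC-MS/MS over time, and pharmacokinetic parameters were derived from the plasma profiles. Data are reported as mean ± SEM for each time point.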

[9] = AUCt in C57/BL6 mouse at 2 mg/kg, sc by LC-MS/MS analysis; assay type: ADME, organism-based; settings: in vivo; outline: as §2
[10] = biological target: Sodium channel protein type 8 subunit alpha (Homo sapiens, UniProt Q9UQD0); assay: Inhibition of human Nav1.6 expressed in HEK293 cells at holding potential of -125 mV […] by patchxpress-based electrophysiology assay; assay type: cell-based
[11] = system: Mus musculus; assay: In vivo inhibition of Nav1.7 in C57/BL6 mouse model of histamine-induced pruritis assessed as reduction in scratching bouts at 0.5 mg/kg, sc dosed 2 hrs before histamine challenge and measured for 15 mins relative to control; assay type: functional; outline: as §1
[12] = Plasma concentration in C57/BL6 mouse model of histamine-induced pruritis at 2 mg/kg, sc; assay type: ADME, organism-based; settings: in vivo
Outline: (§3)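 Dosing was 2 h before an intradermal nape injection of histamine (8.15 mM, 100 μL). Scratching was videorecorded for 15 min by blinded experimenters, and peptide plasma concentrations were analysed from the same study.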

[13] = Plasma concentration in C57/BL6 mouse model of histamine-induced pruritis at 0.5 mg/kg, sc; assay type: ADME, organism-based; settings: in vivo; outline: as §3
[14] = MRT in C57/BL6 mouse at 2 mg/kg, sc by LC-MS/MS analysis; assay type: ADME, organism-based; settings: in vivo; outline: as §2
[15] = Plasma concentration in C57/BL6 mouse at 2 mg/kg, sc after 30 mins by LC-MS/MS analysis; assay type: ADME, organism-based; settings: in vivo, 0.5 h; outline: as §2
[16] = biological target: Sodium channel protein type 4 subunit alpha (Homo sapiens, UniProt P35499); assay: Inhibition of human Nav1.4 expressed in HEK293 cells at holding potential of -125 mV […] by patchxpress-based electrophysiology assay; assay type: cell-based
[17] = Inhibition of TTX-resistant sodium channel-mediated currents in C57/BL6 mouse DRG neurons by whole cell manual patch clamp assay; settings: C57/BL6, DRG neuron
[18] = Cmax in C57/BL6 mouse at 2 mg/kg, sc by LC-MS/MS analysis; assay type: ADME, organism-based; set-up: dose 2 mg/kg, route subcutaneous; settings: in vivo; outline: as §2
[19] = Ratio of plasma concentration in C57/BL6 mouse model of histamine-induced pruritis at 0.5 mg/kg, sc to IC50 for Nav1.7 in C57/BL6 mouse DRG neurons by whole cell manual patch clamp assay; assay type: ADME, organism-based; settings: in vivo
[20] = Ratio of plasma concentration in C57/BL6 mouse model of histamine-induced pruritis at 2 mg/kg, sc to IC50 for Nav1.7 in C57/BL6 mouse DRG neurons by whole cell manual patch clamp assay; assay type: ADME, organism-based; settings: in vivo
[21] = system: Mus musculus; assay: Toxicity in C57/BL6 mouse assessed as effect on locomotor activity at 2 mg/kg, sc by open field assay; assay type: organism-based; settings: in vivo
[22] = Half life in C57/BL6 mouse at 2 mg/kg, sc by LC-MS/MS analysis; assay type: ADME, organism-based; settings: in vivo; outline: as §2
[23] = system: Mus musculus; assay: In vivo inhibition of Nav1.7 in C57/BL6 mouse model of histamine-induced pruritis assessed as reduction in scratching bouts at 2 mg/kg, sc dosed 2 hrs before histamine challenge and measured for 15 mins relative to control; assay type: functional; outline: as §1
[24] = Plasma concentration in C57/BL6 mouse model of histamine-induced pruritis at 1 mg/kg, sc; assay type: ADME, organism-based; settings: in vivo; outline: as §3
[25] = Tmax in C57/BL6 mouse at 2 mg/kg, sc by LC-MS/MS analysis; assay type: ADME, organism-based; settings: in vivo; outline: as §2
[26] = biological target: T1, Sodium channel protein type 9 subunit alpha; assay: Inhibition of mouse Nav1.7 expressed in HEK293 cells after 10 mins by patchxpress-based electrophysiology; assay type: cell-based
[27] = system: Mus musculus; assay: Volume of distribution at steady state in C57/BL6 mouse at 2 mg/kg, sc by LC-MS/MS analysis; assay type: ADME, organism-based; settings: in vivo; outline: as §2

T1 sequence (Q62205 whole entry): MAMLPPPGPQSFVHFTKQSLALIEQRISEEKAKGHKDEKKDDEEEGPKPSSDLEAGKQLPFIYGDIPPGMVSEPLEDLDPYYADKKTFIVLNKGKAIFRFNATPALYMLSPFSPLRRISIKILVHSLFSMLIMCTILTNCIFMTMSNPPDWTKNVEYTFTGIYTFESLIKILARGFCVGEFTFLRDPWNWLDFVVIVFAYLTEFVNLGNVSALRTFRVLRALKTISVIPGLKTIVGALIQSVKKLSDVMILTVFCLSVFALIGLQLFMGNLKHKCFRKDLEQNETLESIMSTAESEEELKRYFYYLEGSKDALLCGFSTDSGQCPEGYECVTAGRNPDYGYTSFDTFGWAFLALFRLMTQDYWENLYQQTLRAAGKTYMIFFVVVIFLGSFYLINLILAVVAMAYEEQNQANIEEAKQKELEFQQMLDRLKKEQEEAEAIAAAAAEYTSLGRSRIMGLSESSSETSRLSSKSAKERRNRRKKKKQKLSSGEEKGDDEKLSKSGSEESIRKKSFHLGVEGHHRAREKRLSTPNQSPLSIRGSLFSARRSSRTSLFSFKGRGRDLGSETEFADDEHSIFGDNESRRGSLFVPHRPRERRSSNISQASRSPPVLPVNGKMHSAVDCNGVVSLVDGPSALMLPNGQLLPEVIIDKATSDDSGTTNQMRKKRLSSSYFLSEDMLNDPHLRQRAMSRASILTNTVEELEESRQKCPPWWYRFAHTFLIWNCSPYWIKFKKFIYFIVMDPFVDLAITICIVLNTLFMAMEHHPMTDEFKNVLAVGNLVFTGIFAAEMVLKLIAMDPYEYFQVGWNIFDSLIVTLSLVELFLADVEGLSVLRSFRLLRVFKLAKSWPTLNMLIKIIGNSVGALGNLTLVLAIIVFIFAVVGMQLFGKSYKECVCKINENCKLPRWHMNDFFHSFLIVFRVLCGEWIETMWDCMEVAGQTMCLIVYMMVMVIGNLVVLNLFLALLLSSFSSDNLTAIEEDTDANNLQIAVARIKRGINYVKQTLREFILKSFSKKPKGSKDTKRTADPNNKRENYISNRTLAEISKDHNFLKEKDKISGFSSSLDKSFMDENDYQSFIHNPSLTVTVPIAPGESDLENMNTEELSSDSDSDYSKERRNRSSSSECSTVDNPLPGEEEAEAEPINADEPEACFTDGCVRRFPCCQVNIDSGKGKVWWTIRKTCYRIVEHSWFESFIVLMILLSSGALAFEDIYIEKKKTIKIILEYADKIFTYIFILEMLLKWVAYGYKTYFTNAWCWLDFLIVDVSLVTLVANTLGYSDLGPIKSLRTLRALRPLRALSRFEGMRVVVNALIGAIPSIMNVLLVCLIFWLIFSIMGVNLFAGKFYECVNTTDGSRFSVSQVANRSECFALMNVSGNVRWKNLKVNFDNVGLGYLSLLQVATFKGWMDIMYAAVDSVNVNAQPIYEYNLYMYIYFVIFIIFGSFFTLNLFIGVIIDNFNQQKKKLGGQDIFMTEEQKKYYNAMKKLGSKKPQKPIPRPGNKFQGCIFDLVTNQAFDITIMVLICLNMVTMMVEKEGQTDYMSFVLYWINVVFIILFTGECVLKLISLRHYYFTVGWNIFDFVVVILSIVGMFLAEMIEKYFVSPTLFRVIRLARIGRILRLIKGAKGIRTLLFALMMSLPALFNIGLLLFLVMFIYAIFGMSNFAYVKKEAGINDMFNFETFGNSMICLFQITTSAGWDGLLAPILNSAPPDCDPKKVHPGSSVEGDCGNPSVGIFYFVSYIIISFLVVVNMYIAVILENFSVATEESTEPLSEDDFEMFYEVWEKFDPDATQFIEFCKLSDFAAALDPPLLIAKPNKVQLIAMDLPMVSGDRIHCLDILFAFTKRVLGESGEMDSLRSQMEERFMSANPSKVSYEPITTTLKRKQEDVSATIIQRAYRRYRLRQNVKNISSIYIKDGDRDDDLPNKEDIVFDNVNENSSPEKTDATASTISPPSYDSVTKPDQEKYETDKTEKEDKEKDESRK
Chain of Sodium channel protein type 10 subunit alpha (Q9Y5Y9 whole entry): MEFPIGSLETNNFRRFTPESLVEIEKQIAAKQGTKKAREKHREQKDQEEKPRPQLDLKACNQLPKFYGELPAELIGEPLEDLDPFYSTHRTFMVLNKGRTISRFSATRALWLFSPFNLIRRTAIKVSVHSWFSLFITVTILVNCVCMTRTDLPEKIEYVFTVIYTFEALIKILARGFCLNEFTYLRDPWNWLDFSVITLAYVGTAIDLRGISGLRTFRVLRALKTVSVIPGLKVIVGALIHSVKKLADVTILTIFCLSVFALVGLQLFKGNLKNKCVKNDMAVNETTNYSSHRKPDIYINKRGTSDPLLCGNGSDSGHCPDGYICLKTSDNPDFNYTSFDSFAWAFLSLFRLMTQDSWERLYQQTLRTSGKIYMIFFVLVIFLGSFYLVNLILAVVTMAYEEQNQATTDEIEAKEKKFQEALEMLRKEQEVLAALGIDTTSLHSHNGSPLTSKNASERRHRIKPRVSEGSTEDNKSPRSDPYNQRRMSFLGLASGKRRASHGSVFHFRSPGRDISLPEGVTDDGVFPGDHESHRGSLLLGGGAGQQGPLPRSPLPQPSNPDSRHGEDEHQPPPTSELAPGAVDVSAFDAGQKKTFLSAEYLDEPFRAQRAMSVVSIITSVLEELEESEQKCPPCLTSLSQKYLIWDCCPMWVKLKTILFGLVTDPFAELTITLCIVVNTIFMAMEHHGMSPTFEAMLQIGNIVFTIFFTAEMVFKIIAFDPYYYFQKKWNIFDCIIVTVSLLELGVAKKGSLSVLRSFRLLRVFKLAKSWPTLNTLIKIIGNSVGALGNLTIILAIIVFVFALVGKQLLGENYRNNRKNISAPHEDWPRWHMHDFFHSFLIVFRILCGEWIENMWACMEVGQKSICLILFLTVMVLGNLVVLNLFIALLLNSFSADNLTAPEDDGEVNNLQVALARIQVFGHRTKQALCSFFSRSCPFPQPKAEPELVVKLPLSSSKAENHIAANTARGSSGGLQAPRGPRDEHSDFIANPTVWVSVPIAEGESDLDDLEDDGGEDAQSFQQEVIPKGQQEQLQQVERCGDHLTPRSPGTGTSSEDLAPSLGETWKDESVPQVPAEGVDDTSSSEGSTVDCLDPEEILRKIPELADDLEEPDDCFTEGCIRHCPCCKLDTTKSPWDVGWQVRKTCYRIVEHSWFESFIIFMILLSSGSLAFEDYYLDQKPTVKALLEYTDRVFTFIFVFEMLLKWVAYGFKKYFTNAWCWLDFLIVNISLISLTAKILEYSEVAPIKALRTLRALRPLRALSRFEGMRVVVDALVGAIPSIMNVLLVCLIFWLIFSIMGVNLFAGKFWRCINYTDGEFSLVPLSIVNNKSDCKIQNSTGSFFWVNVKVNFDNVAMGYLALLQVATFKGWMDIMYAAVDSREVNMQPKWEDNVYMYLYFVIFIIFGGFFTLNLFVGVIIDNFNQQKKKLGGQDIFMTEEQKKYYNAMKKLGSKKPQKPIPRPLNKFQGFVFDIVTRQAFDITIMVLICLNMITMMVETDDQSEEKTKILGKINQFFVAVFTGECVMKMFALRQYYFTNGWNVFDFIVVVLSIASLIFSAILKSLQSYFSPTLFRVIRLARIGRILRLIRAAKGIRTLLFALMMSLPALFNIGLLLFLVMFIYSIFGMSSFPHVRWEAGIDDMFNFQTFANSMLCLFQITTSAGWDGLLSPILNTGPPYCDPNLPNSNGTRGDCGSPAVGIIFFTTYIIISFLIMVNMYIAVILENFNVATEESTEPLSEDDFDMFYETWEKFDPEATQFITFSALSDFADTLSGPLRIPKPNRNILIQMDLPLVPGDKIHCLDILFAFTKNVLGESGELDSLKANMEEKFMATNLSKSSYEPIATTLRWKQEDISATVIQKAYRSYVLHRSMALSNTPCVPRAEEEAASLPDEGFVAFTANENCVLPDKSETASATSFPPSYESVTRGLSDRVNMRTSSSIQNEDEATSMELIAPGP

C#CC[C@H](N)C(=O)N[C@@H](Cc1ccc(O)cc1)C(=O)N[C@H]1CSSC[C@@H]2NC(=O)[C@@H]3CSSC[C@@H](C(=O)N[C@@H](CCCNC(=N)N)C(=O)N[C@@H](CCCCN)C(=O)N[C@@H](CCC(=O)O)C(=O)N[C@H](C(N)=O)[C@@H](C)CC)NC(=O)[C@H](Cc4c[nH]c5ccccc45)NC(=O)[C@H](CC(C)C)NC(=O)[C@H](CCCCN)NC(=O)[C@H](CSSC[C@H](NC(=O)[C@H]([C@@H](C)O)NC(=O)[C@H](Cc4c[nH]c5ccccc45)NC(=O)[C@H](CCCC)NC(=O)[C@H](Cc4c[nH]c5ccccc45)NC(=O)[C@H](CCCCN)NC(=O)[C@H](CCC(N)=O)NC1=O)C(=O)N[C@@H](CC(=O)O)C(=O)N[C@@H](CO)C(=O)N[C@@H](CCCCN)C(=O)N[C@@H](CCCNC(=N)N)C(=O)N[C@@H](C)C(=O)N3)NC(=O)[C@H](CCCNC(=N)N)NC(=O)[C@H](CC(C)C)NC(=O)CNC(=O)[C@H](CCC(=O)O)NC2=O
IC50 [1]: 3070 nM | IC50 [2]: 9 nM | Ratio [3]: 6.5 | Activity [4]: inactive | IC50 [5]: > 1000 nM | Activity [6]: Non-Toxic | IC50 [7]: 0.5 nM

C#CC[C@H](NC(=O)[C@@H](N)CCC(=O)O)C(=O)N[C@H]1CSSC[C@@H]2NC(=O)[C@@H]3CSSC[C@@H](C(=O)N[C@@H](CCCNC(=N)N)C(=O)N[C@@H](CCCCN)C(=O)N[C@@H](CCC(=O)O)C(=O)N[C@H](C(N)=O)[C@@H](C)CC)NC(=O)[C@H](Cc4c[nH]c5ccc(Br)cc45)NC(=O)[C@H](CC(C)C)NC(=O)[C@H](CCCCN)NC(=O)[C@H](CSSC[C@H](NC(=O)[C@H]([C@@H](C)O)NC(=O)[C@H](Cc4c[nH]c5ccccc45)NC(=O)[C@H](CCCC)NC(=O)[C@H](Cc4c[nH]c5ccccc45)NC(=O)[C@H](CCCCN)NC(=O)[C@H](CCC(N)=O)NC1=O)C(=O)N[C@@H](CC(=O)O)C(=O)N[C@@H](CO)C(=O)N[C@@H](C)C(=O)N[C@@H](CCCNC(=N)N)C(=O)N[C@@H](C)C(=O)N3)NC(=O)[C@H](CCCNC(=N)N)NC(=O)[C@H](CC(C)C)NC(=O)CNC(=O)[C@H](CCC(=O)O)NC2=O
CL/F [8]: 2 mL/min/kg | AUC(0-t) [9]: 4.5 µM·h | IC50 [10]: 104 nM | inhibition in vivo at 0.5 mg/kg [11]: 7.3% | concentration [12]: 535 nM | concentration [13]: 122 nM | MRT [14]: 3.7 h | Drug uptake [15]: Active | IC50 [1]: 6640 nM | IC50 [2]: 5.1 nM | IC50 [16]: 104 nM | IC50 [17]: > 10000 nM | Cmax [18]: 1480 nM | Ratio [3]: 59 | Ratio [19]: 24 | Ratio [20]: 105 | Activity [21]: Non-Toxic | inhibition in vivo at 1 mg/kg [4]: 22.5% | IC50 [5]: > 1000 nM | half-life [22]: 4.95 h | inhibition in vivo at 2 mg/kg [23]: 88.9% | concentration [24]: 300 nM | Tmax [25]: 0.5 h | IC50 [26]: 5.4 nM | Vdss [27]: 0.444 L/kg | IC50 [7]: 0.8 nM
